ChEMBL document CHEMBL1144178, “Synthesis and biological evaluation of 2-(3',4',5'-trimethoxybenzoyl)-3-N,N-dimethylamino benzo[b]furan derivatives as inhibitors of tubulin polymerization” (Bioorg Med Chem, 2008)

How the values were obtained:
[1] = test system: FM3A; experiment: Antiproliferative activity against mouse FM3A cells after 2 days; format: functional, cell-based; conditions: 48 h
[2] = test system: K562; experiment: Cell cycle arrest in human K-562 cells assessed as accumulation at sub G0/G1 phase at 212 nM after 24 hrs by flow cytometry; format: functional
Procedure, shortened: (§1)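 K562 cells exposed 24 h to compound, then washed once in ice-cold PBS. Resuspended at 1 × 10⁶ per mL in hypotonic propidium iodide 50 μg/mL with 0.1% sodium citrate and 0.03% (v/v) nonidet P-40, 30 min. Fluorescence read by flow cytometry as a single-parameter histogram. Sub-G0-G1, G0-G1, S and G2-M fractions compared with untreated control.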

[3] = Inhibition of bovine brain tubulin polymerization for 20 mins by turbidimetry; set-up: species or system Bos taurus
Procedure, shortened: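 Purified bovine brain tubulin (10 μM) preincubated with varying compound concentrations in glutamate buffer at 30 °C, cooled to 0 °C, GTP added, then warmed to 30 °C in a recording spectrophotometer.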

[4] = test system: K562; experiment: Cell cycle arrest in human K-562 cells assessed as accumulation at G2/M phase at 212 nM after 24 hrs by flow cytometry; format: functional; procedure, shortened: as §1
[5] = test system: K562; experiment: Cell cycle arrest in human K-562 cells assessed as accumulation at G0/G1 phase at 212 nM after 24 hrs by flow cytometry; format: functional; procedure, shortened: as §1
[6] = test system: L1210; experiment: Antiproliferative activity against mouse L1210 cells after 2 days; format: functional, cell-based; conditions: L1210, 48 h
Procedure, shortened: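 Cells were seeded at 300,000–500,000 cells/mL and mixed 1:1 with compound dilutions. They were incubated at 37 °C for two days and counted with a Coulter counter. IC50 is the concentration that inhibits proliferation by 50%, given as mean ± SE from dose–response curves of at least three independent experiments.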

[7] = test system: K562; experiment: Cell cycle arrest in human K-562 cells assessed as accumulation at S phase at 212 nM after 24 hrs by flow cytometry; format: functional; procedure, shortened: as §1
[8] = test system: K562; experiment: Cell cycle arrest in human K-562 cells assessed as accumulation at G0/G1 phase at 115 nM after 24 hrs by flow cytometry; format: functional; procedure, shortened: as §1
[9] = test system: K562; experiment: Cell cycle arrest in human K-562 cells assessed as accumulation at G2/M phase at 115 nM after 24 hrs by flow cytometry; format: functional; procedure, shortened: as §1
[10] = test system: K562; experiment: Cell cycle arrest in human K-562 cells assessed as accumulation at sub G0/G1 phase at 115 nM after 24 hrs by flow cytometry; format: functional; procedure, shortened: as §1
[11] = organism: Bos taurus; experiment: Displacement of [3H]colchicine from bovine brain tubulin at 1 uM
Procedure, shortened: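 Purified bovine brain tubulin (1 μM) was incubated with 5 μM [3H]colchicine and 1 μM test compound. The read-out is percent inhibition of radiolabelled colchicine binding.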

[12] = test system: K562; experiment: Cell cycle arrest in human K-562 cells assessed as accumulation at S phase at 115 nM after 24 hrs by flow cytometry; format: functional; procedure, shortened: as §1
[13] = test system: K562; experiment: Cell cycle arrest in human K-562 cells assessed as accumulation at sub G0/G1 phase at 400 nM after 24 hrs by flow cytometry; format: functional
[14] = test system: K562; experiment: Cytotoxicity against human K-562 after 24 hrs; format: functional, cell-based; conditions: K562, 24 h
[15] = test system: K562; experiment: Cell cycle arrest in human K-562 cells assessed as accumulation at S phase at 400 nM after 24 hrs by flow cytometry; format: functional
[16] = test system: K562; experiment: Cell cycle arrest in human K-562 cells assessed as accumulation at G2/M phase at 400 nM after 24 hrs by flow cytometry; format: functional
[17] = test system: K562; experiment: Cell cycle arrest in human K-562 cells assessed as accumulation at G0/G1 phase at 400 nM after 24 hrs by flow cytometry; format: functional
[18] = test system: K562; experiment: Cell cycle arrest in human K-562 cells assessed as accumulation at sub G0/G1 phase at 68 nM after 24 hrs by flow cytometry; format: functional
[19] = test system: K562; experiment: Cell cycle arrest in human K-562 cells assessed as accumulation at G2/M phase at 68 nM after 24 hrs by flow cytometry; format: functional
[20] = test system: K562; experiment: Cell cycle arrest in human K-562 cells assessed as accumulation at S phase at 68 nM after 24 hrs by flow cytometry; format: functional
[21] = test system: K562; experiment: Cell cycle arrest in human K-562 cells assessed as accumulation at G0/G1 phase at 68 nM after 24 hrs by flow cytometry; format: functional
[22] = test system: K562; experiment: Cell cycle arrest in human K-562 cells assessed as accumulation at S phase at 85 nM after 24 hrs by flow cytometry; format: functional
[23] = test system: K562; experiment: Cell cycle arrest in human K-562 cells assessed as accumulation at G2/M phase at 85 nM after 24 hrs by flow cytometry; format: functional
[24] = test system: K562; experiment: Cell cycle arrest in human K-562 cells assessed as accumulation at sub G0/G1 phase at 85 nM after 24 hrs by flow cytometry; format: functional
[25] = test system: K562; experiment: Cell cycle arrest in human K-562 cells assessed as accumulation at G0/G1 phase at 85 nM after 24 hrs by flow cytometry; format: functional
[26] = Antiproliferative activity against human Molt4/C8 cells after 3 days; conditions: MOLT-4, 72 h
[27] = test system: K562; experiment: Cell cycle arrest in human K-562 cells assessed as accumulation at S phase at 120 nM after 24 hrs by flow cytometry; format: functional
[28] = test system: K562; experiment: Cell cycle arrest in human K-562 cells assessed as accumulation at G0/G1 phase at 120 nM after 24 hrs by flow cytometry; format: functional
[29] = test system: K562; experiment: Cell cycle arrest in human K-562 cells assessed as accumulation at G2/M phase at 120 nM after 24 hrs by flow cytometry; format: functional
[30] = test system: K562; experiment: Cell cycle arrest in human K-562 cells assessed as accumulation at sub G0/G1 phase at 120 nM after 24 hrs by flow cytometry; format: functional

| SMILES | IC50 [1] | IC50 [3] | IC50 [6] | Activity [11] | other results |
| --- | --- | --- | --- | --- | --- |
| COc1ccc2c(NC(=O)CBr)c(C(=O)c3cc(OC)c(OC)c(OC)c3)oc2c1 | 0.56 µM | 2.3 µM | 0.48 µM |  | Activity [2]: 15%; Activity [4]: 67%; Activity [5]: 6%; Activity [7]: 27% |
| COc1ccc2oc(C(=O)c3cc(OC)c(OC)c(OC)c3)c(N)c2c1 | > 10 µM |  | > 10 µM |  |  |
| COc1cc(C(=O)c2oc3cccc(OC)c3c2N)cc(OC)c1OC | 7.9 µM |  | 7.5 µM |  |  |
| COc1cc(C(=O)c2oc3c(OC)cccc3c2N(C)C)cc(OC)c1OC | 1.2 µM |  | 1.1 µM |  |  |
| COc1ccc2c(NC(=O)CI)c(C(=O)c3cc(OC)c(OC)c(OC)c3)oc2c1 | 0.26 µM | 1.8 µM | 0.17 µM | 54% | Activity [8]: 23%; Activity [9]: 21%; Activity [10]: 33%; Activity [12]: 56% |
| COc1ccc2c(NC(=O)CCl)c(C(=O)c3cc(OC)c(OC)c(OC)c3)oc2c1 | 1.1 µM | 2 µM | 1.1 µM | 47% | Activity [13]: 13%; IC50 [14]: 0.4 µM; Activity [15]: 44%; Activity [16]: 33%; Activity [17]: 23% |
| COc1ccc2c(N)c(C(=O)c3cc(OC)c(OC)c(OC)c3)[nH]c2c1 |  | > 40 µM |  |  |  |
| COc1cc(C(=O)c2oc3ccccc3c2N)cc(OC)c1OC | > 10 µM |  | > 10 µM |  |  |
| COc1cc(C(=O)c2oc3ccccc3c2N(C)C)cc(OC)c1OC | 8.8 µM |  | > 10 µM |  |  |
| COc1ccc2oc(C(=O)c3cc(OC)c(OC)c(OC)c3)c(N(C)C)c2c1 | 1.2 µM |  | 1.4 µM |  |  |
| COc1ccc2c(N)c(C(=O)c3cc(OC)c(OC)c(OC)c3)sc2c1 | 0.046 µM | 1.3 µM | 0.039 µM | 60% |  |
| COc1ccc2c(N(C)C)c(C(=O)c3cc(OC)c(OC)c(OC)c3)oc2c1 | 0.059 µM | 0.9 µM | 0.065 µM | 76% | Activity [18]: 13%; Activity [19]: 30%; Activity [20]: 32%; Activity [21]: 38% |
| COc1cc(C(=O)c2oc3c(OC)cccc3c2N)cc(OC)c1OC | > 10 µM |  | > 10 µM |  |  |
| COc1ccc2c(NC(C)=O)c(C(=O)c3cc(OC)c(OC)c(OC)c3)oc2c1 | 0.1 µM | 1.6 µM | 0.094 µM | 51% | IC50 [14]: 0.085 µM; Activity [22]: 36%; Activity [23]: 37%; Activity [24]: 12%; Activity [25]: 27% |
| COc1cc(C(=O)c2oc3cccc(OC)c3c2N(C)C)cc(OC)c1OC | > 10 µM |  | > 10 µM |  | IC50 [26]: > 10 µM |
| COc1ccc2c(N)c(C(=O)c3cc(OC)c(OC)c(OC)c3)n(C)c2c1 |  | 4.6 µM |  |  |  |
| COc1ccc2c(N)c(C(=O)c3cc(OC)c(OC)c(OC)c3)oc2c1 | 0.28 µM | 1.1 µM | 0.43 µM | 73% | IC50 [14]: 0.12 µM; Activity [27]: 45%; Activity [28]: 11%; Activity [29]: 44%; Activity [30]: 15% |
